Results from ChEMBL document CHEMBL3758106, “Antitumor Activity of Americanin A Isolated from the Seeds of Phytolacca americana by Regulating the ATM/ATR Signaling Pathway and the Skp2-p27 Axis in Human Colon Cancer Cells” (J Nat Prod, 2015).
pIC50: −log10 of the molar value. Active and inactive are the calls of the source. The rule behind the calls is not given here.

What was measured:
[1] = tested on: HCT-116; assay: Induction of cell cycle arrest in human HCT116 cells assessed as accumulation at G0/G1 phase at 30 uM after 48 hrs by propidium iodide staining-based flow cytometric analysis in presence of RNase A (reference value: 54.3%); format: functional
[2] = tested on: HCT-116; assay: Induction of apoptosis in human HCT116 cells assessed as dead cells at 7.5 uM after 48 hrs by annexin V-FITC/propidium iodide staining-based flow cytometric analysis (reference value: 2%); format: functional
[3] = tested on: HCT-116; assay: Induction of apoptosis in human HCT116 cells assessed as late apoptotic cells at 7.5 uM after 48 hrs by annexin V-FITC/propidium iodide staining-based flow cytometric analysis (reference value: 5.2%); format: functional
[4] = tested on: HCT-116; assay: Induction of reactive oxygen species in human HCT116 cells at 30 uM after 48 hrs by DCFH-DA staining-based flow cytometric analysis in presence of NAC (reference value: 5.1%); format: functional
Summary of the method: (§1)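 HCT116 cells seeded overnight, then exposed to test compounds, alone or with NAC, for 48 h in complete medium. Loaded with 20 μM DCFH-DA for 30 min; intracellular ROS in 20 000 cells per group read by flow cytometry as histograms.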

[5] = tested on: HCT-116; assay: Induction of apoptosis in human HCT116 cells assessed as dead cells at 30 uM after 48 hrs by annexin V-FITC/propidium iodide staining-based flow cytometric analysis (reference value: 4.2%); format: functional
[6] = tested on: HCT-116; assay: Induction of apoptosis in human HCT116 cells assessed as early apoptotic cells at 30 uM after 48 hrs by annexin V-FITC/propidium iodide staining-based flow cytometric analysis (reference value: 1.1%); format: functional
[7] = tested on: HCT-116; assay: Induction of apoptosis in human HCT116 cells assessed as late apoptotic cells at 30 uM after 48 hrs by annexin V-FITC/propidium iodide staining-based flow cytometric analysis in presence of NAC (reference value: 7.2%); format: functional
[8] = tested on: HCT-116; assay: Induction of apoptosis in human HCT116 cells assessed as cleaved caspase 8 level at 30 uM up to 24 hrs by Western blot analysis; format: functional, cell-based
[9] = Antitumor activity against human HCT116 cells xenografted in nude mouse assessed as tumor growth inhibition at 10 mg/kg, ip administered 3 times per week measured on day 41; format: functional; settings: HCT-116, ip, 984 h, read-out: TGI
Summary of the method: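 Nude mice given 2 × 10^6 HCT116 cells subcutaneously in flank; at ~120 mm3 randomised, six per group; ip dosing in 200 μL, test agent 5 or 10 mg/kg three times weekly, irinotecan 10 mg/kg once weekly; tumour volume measured twice weekly to day 41; body weight tracked for toxicity.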

[10] = tested on: HCT-116; assay: Induction of cell cycle arrest in human HCT116 cells assessed as accumulation at G0/G1 phase at 30 uM after 24 hrs by propidium iodide staining-based flow cytometric analysis in presence of RNase A (reference value: 64.6%); format: functional
[11] = tested on: HCT-116; assay: Induction of cell cycle arrest in human HCT116 cells assessed as accumulation at G2/M phase at 30 uM after 24 hrs by propidium iodide staining-based flow cytometric analysis in presence of RNase A (reference value: 20.6%); format: functional
[12] = Downregulation of CDK2 expression in human HCT116 cells at 7.5 to 30 uM after 24 hrs by Western blot analysis; format: functional, cell-based; settings: HCT-116
Summary of the method: (§2)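 HCT116 cells exposed 24 h in complete medium; lysed in RIPA buffer (pH 8.0), protein by BCA, equal loads run on 8–13% SDS-PAGE, PVDF transfer, blocked in 5% BSA/TBST, primary antibodies overnight at 4 °C, HRP secondaries 2 h RT, ECL detection; β-actin as loading control.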

[13] = Antiproliferative activity against human HCT116 cells assessed as cell viability after 24 hrs by SRB assay; format: functional, cell-based; settings: HCT-116, 24 h
Summary of the method: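 HCT116 cells in 96-well plates exposed 24, 48 or 72 h; TCA fixation, 0.4% SRB staining, dye solubilised in 10 mM Tris pH 10.0, absorbance at 515 nm; viability relative to solvent-treated control.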

[14] = Downregulation of ATM expression in human HCT116 cells at 30 uM after 1 hr by Western blot analysis; format: functional, cell-based; settings: HCT-116, TDE = time-dependent effect
Summary of the method: (§3)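 HCT116 cells exposed for 1 h in complete medium; RIPA lysates quantified by BCA, equal protein separated on 8–13% SDS-PAGE, transferred to PVDF, probed with primary antibodies overnight at 4 °C and HRP secondaries, chemiluminescence read-out.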

[15] = Downregulation of ATR expression in human HCT116 cells at 30 uM after 1 hr by Western blot analysis; format: functional, cell-based; settings: HCT-116, TDE = time-dependent effect; summary of the method: as §3
[16] = molecular target: Serine-protein kinase ATM/ATR (Homo sapiens) (UniProt Q13315+Q13535); assay: Activation of ATM/ATR in human HCT116 cells assessed as increase in Chk2 phosphorylation at Thr68 at 7.5 to 30 uM after 24 hrs by Western blot analysis; format: cell-based; settings: HCT-116; summary of the method: as §2
[17] = tested on: HCT-116; assay: Increase in p27 expression in human HCT116 cells after 24 hrs by western blot analysis; format: functional, cell-based; summary of the method: as §2
[18] = Decrease in phosphorylated p27 expression at Thr187 in human HCT116 cells after 24 hrs by western blot analysis; format: functional, cell-based; settings: HCT-116; summary of the method: as §2
[19] = Decrease in Skp2 expression in human HCT116 cells at 7.5 to 30 uM after 24 hrs by western blot analysis; format: functional, cell-based; settings: HCT-116; summary of the method: as §2
[20] = tested on: A549; assay: Antiproliferative activity against human A549 cells after 24 to 72 hrs by SRB assay; format: functional, cell-based
Summary of the method: (§4)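 Cells grown in 96-well plates (RPMI 1640; MRC-5 in MEM, 10% FBS, antibiotics) with compound […]; fixed in 10% TCA 30 min at 4 °C, stained 0.4% SRB in 1% acetic acid 1 h, dye dissolved in 10 mM Tris pH 10.0, A515 read; viability as % of solvent control, IC50 by nonlinear regression; mean of three independent experiments.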

[21] = tested on: MRC5; assay: Cytotoxicity against human MRC5 cells after 24 to 72 hrs by SRB assay; format: cell-based; summary of the method: as §4
[22] = tested on: Mus musculus; assay: Upregulation of p27 in human HCT116 cells xenografted in nude mouse at 5 to 10 mg/kg, ip administered 3 times per week measured on day 41 by Western blot analysis; format: functional, organism-based; settings: HCT-116
Summary of the method: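 HCT116 xenografts in nude mice dosed ip at 5 or 10 mg/kg three times weekly to day 41. Portions of the excised frozen tumors were thawed on ice, homogenized in complete lysis buffer, protein quantified by Bradford, and p21, p27 and Skp2 assessed by Western blot with β-actin as internal control.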

[23] = Antiproliferative activity against p53-expressing human HCT116 cells assessed as cell viability after 72 hrs by SRB assay; format: functional, cell-based; settings: HCT-116, 72 h
Summary of the method: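 p53 wild-type and p53-null HCT116 cells in 96-well plates treated 72 h; SRB assay (TCA fix, SRB stain, Tris pH 10.0 solubilisation, A515); viability vs solvent control, IC50 by nonlinear regression.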

[24] = tested on: HCT-116; assay: Induction of reactive oxygen species in human HCT116 cells after 48 hrs by DCFH-DA staining-based flow cytometric analysis; format: functional, cell-based; summary of the method: as §1
[25] = tested on: HCT-116; assay: Induction of apoptosis in human HCT116 cells assessed as cleaved PARP level at 30 uM up to 48 hrs by Western blot analysis in presence of NAC

SMILES: O=C/C=C/c1ccc2c(c1)O[C@@H](CO)[C@H](c1ccc(O)c(O)c1)O2 [AMERICANIN A]
- Activity [1]: 16.4%
- Activity [2]: 2%
- Activity [3]: 10.4%
- Activity [4]: 9.9%
- Activity [5]: 5.1%
- Activity [6]: 7%
- Activity [7]: 18.9%
- Activity [8]: Active
- inhibition in vivo at 10 mg/kg [9]: 55.7%
- Activity [10]: 39%
- Activity [11]: 38.9%
- Activity [12]: Active
- pIC50 [13]: 4.62
- Activity [14]: tde
- Activity [15]: tde
- Activity [16]: Dose-dependent effect
- Activity [17]: Dose-dependent effect
- Activity [18]: Active
- Activity [19]: Active
- pIC50 [20]: 4.41
- pIC50 [21]: < 4.00
- Activity [22]: Active
- pIC50 [23]: 5.08
- Activity [24]: Dose-dependent effect
- Activity [25]: inactive
